PostGolgi ctrl: inhibits growth of the yeast control strain | efflux-deficient yeast background strain, growth absorbance A615, 16 h | inhibition, % at 10 µM | 98,000 compounds, 5% hits
Pyk2 oligo antag: antagonists of human Pyk2 oligomerization; z-score (the deposit names both 25 µM and 10 µM); AID 1347419; Q293 cells, Pyk2 FERM NanoBiT luminescence; hits give low values; Q14289; 99,000 compounds, 0.83% hits;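 active = Z-score of -3 or lower, scaled per plate to the spread of control and sample wells; inactive = z-score above -3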;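 note: negative z-score means lost luminescence so less FERM oligomerization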
Target sequence (Q14289 whole entry, looked up): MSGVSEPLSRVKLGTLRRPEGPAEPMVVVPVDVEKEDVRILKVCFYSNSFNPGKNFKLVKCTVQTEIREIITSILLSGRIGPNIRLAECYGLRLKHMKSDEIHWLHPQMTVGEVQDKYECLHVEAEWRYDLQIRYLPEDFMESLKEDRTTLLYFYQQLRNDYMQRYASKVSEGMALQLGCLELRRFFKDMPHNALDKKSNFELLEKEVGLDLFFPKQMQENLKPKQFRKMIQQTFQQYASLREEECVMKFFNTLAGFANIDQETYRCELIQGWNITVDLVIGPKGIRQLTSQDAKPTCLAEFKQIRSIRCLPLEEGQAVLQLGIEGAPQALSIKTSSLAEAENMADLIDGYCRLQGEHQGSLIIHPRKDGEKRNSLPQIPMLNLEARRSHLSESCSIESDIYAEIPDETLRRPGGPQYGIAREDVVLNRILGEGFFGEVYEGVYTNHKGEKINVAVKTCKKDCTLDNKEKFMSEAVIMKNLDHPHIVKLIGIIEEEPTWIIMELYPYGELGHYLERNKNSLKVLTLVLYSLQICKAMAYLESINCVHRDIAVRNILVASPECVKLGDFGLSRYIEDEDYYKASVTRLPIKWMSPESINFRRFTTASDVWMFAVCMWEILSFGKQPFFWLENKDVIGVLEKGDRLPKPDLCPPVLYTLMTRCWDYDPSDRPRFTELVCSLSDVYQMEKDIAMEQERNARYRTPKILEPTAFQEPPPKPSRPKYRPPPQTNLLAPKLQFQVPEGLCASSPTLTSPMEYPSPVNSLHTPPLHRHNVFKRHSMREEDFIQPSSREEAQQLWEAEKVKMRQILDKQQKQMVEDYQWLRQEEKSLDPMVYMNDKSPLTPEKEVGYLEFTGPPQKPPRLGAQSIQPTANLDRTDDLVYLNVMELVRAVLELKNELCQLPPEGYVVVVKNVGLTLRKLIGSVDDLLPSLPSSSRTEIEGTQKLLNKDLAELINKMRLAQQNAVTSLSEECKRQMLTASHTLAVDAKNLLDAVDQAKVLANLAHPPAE
PostGolgi yeast: growth inhibition of a yeast mutant, post-Golgi transport screen | post-Golgi transport phenotypic cell assay | inhibition, % at 10 µM | 98,000 compounds, 0.9% hits | AID 739;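 note: yeast cells grown in 1536-well plates; yeast grown about 18 h at 30C before absorbance read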
Ecoli WT expand: blocks growth of wild type E. coli BW25113 | OD600 absorbance | growth inhibition, % at 100 µM | 98,000 compounds, 0.15% hits | AID 710;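 active = growth inhibition above about 50% at one test dose, limit read from the data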;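 note: growth measured after 20 h incubation at 37 °C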
Ecoli tolC: E. coli tolC mutant growth inhibition. E. coli BW25113 tolC mutant growth, OD615. growth inhibition, % at 10 µM (by protocol). 65,000 compounds, 2.2% hits. AID 573;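 active = growth inhibition at or above a cutoff equal to the mean over every tested compound plus 3 SD, cut at about 60% in these data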;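 note: growth measured after 20 h incubation at 37 °C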
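Assay system: tolC-deleted E. coli BW25113. Medium: kanamycin-containing LB broth (50 µg/mL). Dosing: 10 µM final, single dose. Timing: bacterial growth with compound for 20 h at 37 °C. Detection: A615 absorbance measurement. Read-out basis: growth inhibition in percent.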
Cav3 T inh: blocks human Cav3.2 T-type calcium channel | O95180 | Cav3.2-expressing cells, Fluo-4 calcium fluorescence FDSS; hits give low values | B-score at 10 µM | 100,000 compounds, 4% hits | AID 449739;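 active = single-dose well whose peak fluorescence ratio is a statistical outlier from its plate by either plate-standardised score or position-corrected B-score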
An asterisk follows results filed as active. An excerpt weighted towards active compounds, which were near 8.7% of everything screened. Cut-off read from the data, not from the text of the source, unless noted: active = inhibition above about 30%; inactive = the rest.

What do the screens show for `COc1ccc(-c2cc(-c3c(O)c(OC)c4occc4c3OC)[nH]n2)cc1OC`?
PostGolgi ctrl: 15; Pyk2 oligo antag: -3; PostGolgi yeast: 2; Ecoli WT expand: 6; Ecoli tolC: 43; Cav3 T inh: -0.58

Results for CCSc1nnc(NC(=O)c2cc(C)oc2C)s1 ?
PostGolgi ctrl: 9; Pyk2 oligo antag: -0.92; PostGolgi yeast: 14; Ecoli WT expand: 1; Ecoli tolC: 54; Cav3 T inh: -0.32

Results for O=C(c1ccc(Br)cc1)N1CCN(S(=O)(=O)c2ccccc2)CC1 ?
PostGolgi ctrl: 35*; PostGolgi yeast: -3; Ecoli WT expand: 0; Ecoli tolC: 4; Cav3 T inh: -0.089

Results for O=C(O)C1CC=CCC1C(=O)Nc1ccccc1Cl (configuration not stated) ?
PostGolgi ctrl: 16; Pyk2 oligo antag: 1.5; PostGolgi yeast: -8; Ecoli WT expand: -3; Ecoli tolC: -20; Cav3 T inh: 0.12

What do the screens show for `N#Cc1ccccc1CN1C(=O)S/C(=C/c2cccn2-c2ccc(C(=O)O)cc2)C1=O`?
PostGolgi ctrl: 17; Pyk2 oligo antag: -3.2*; PostGolgi yeast: -1; Ecoli WT expand: -3; Cav3 T inh: 2.8

How did O=C1Oc2ccccc2C2(O)C3CCCCCC3C12 (configuration not stated) do in these assays?
PostGolgi ctrl: 13; Pyk2 oligo antag: -0.36; PostGolgi yeast: -1; Ecoli WT expand: 6; Cav3 T inh: 0.55

What do the screens show for `Cc1cc(C)nc(SCc2nnc(SCC(=O)N3CCCc4ccccc43)o2)n1`?
PostGolgi ctrl: 14; Pyk2 oligo antag: 0.51; PostGolgi yeast: -7; Ecoli WT expand: 6; Ecoli tolC: 11; Cav3 T inh: -0.5

What do the screens show for `CCOC(=O)N1CCC2(CC1)C(C#N)=C(N)Oc1c2c(C)nn1-c1cccc(Cl)c1`?
PostGolgi ctrl: 31*; Pyk2 oligo antag: -0.73; PostGolgi yeast: -7; Ecoli WT expand: 1; Ecoli tolC: 0; Cav3 T inh: -0.24

Results for CCC(=O)Nc1c(C#N)c2nc3ccccc3nc2n1C1CCCCC1 ?
PostGolgi ctrl: 37*; Pyk2 oligo antag: 0.27; PostGolgi yeast: 2; Ecoli WT expand: 3; Ecoli tolC: 12; Cav3 T inh: -2

What do the screens show for `COc1ccccc1NC(=O)N1CCCC1C(=O)NC12CC3CC(CC(C3)C1)C2` (configuration not stated)?
PostGolgi ctrl: 8; Pyk2 oligo antag: -0.65; PostGolgi yeast: -4; Ecoli WT expand: -2; Ecoli tolC: 0; Cav3 T inh: -0.55

What do the screens show for `COC(=O)c1ccc(COc2ccccc2/C=N/NS(=O)(=O)c2ccccc2)cc1`?
PostGolgi ctrl: 25; Pyk2 oligo antag: -1.7; PostGolgi yeast: 1; Ecoli WT expand: -8; Cav3 T inh: -0.4

How did CCCc1cc2c(cc1NC(=O)c1ccc(C)cc1)OCO2 do in these assays?
PostGolgi ctrl: 14; Pyk2 oligo antag: -0.04; PostGolgi yeast: 4; Ecoli WT expand: -4; Cav3 T inh: -0.7

Results for Cc1cc(C)n(-c2nc(Nc3ccccc3C(F)(F)F)nc(-n3nc(C)cc3C)n2)n1 ?
Pyk2 oligo antag: -3.5*; Cav3 T inh: -3.1

How did CO/N=C/NC(=O)c1c(OC)ccnc1Oc1cccc(C(F)(F)F)c1 do in these assays?
PostGolgi ctrl: 13; Pyk2 oligo antag: 0.12; PostGolgi yeast: 7; Ecoli WT expand: 0; Cav3 T inh: 2

What do the screens show for `CCCOc1ccccc1C1CC(=O)Nc2cc3c(cc21)OCCO3` (configuration not stated)?
PostGolgi ctrl: 26; Pyk2 oligo antag: -2.2; PostGolgi yeast: -2; Ecoli WT expand: -7; Ecoli tolC: 85*

Results for CC(C)C(CO)NC(=O)CC(=O)NC(CO)C(C)C (configuration not stated) ?
PostGolgi ctrl: 1; Pyk2 oligo antag: 1.1; PostGolgi yeast: -4; Ecoli WT expand: -5; Ecoli tolC: -13; Cav3 T inh: 0.27

What do the screens show for `O=c1c2ccccc2nc(SCc2nc(-c3ccccc3)no2)n1-c1ccc(F)cc1`?
PostGolgi ctrl: 11; PostGolgi yeast: 1; Ecoli WT expand: -19; Ecoli tolC: -6; Cav3 T inh: -4.5*

Results for Cc1cccc(-c2nsc(SCC(=O)NCc3ccco3)n2)c1 ?
PostGolgi ctrl: 14; Pyk2 oligo antag: 0.97; PostGolgi yeast: -5; Ecoli WT expand: 0; Ecoli tolC: 28; Cav3 T inh: -3.9*

Results for O=C(Nc1ccc(Cc2ccncc2)cc1)C1CCC(N2C(=O)C3C4C=CC(C5CC45)C3C2=O)CC1 (configuration not stated) ?
PostGolgi ctrl: 11; Pyk2 oligo antag: -4.2*; PostGolgi yeast: -9; Ecoli WT expand: -2; Cav3 T inh: -1.5

Results for Cc1ccccc1-n1ncc2c(SCC(=O)NCc3cccs3)ncnc21 ?
PostGolgi ctrl: 10; Pyk2 oligo antag: 0.93; PostGolgi yeast: -20; Ecoli WT expand: -7; Ecoli tolC: 4; Cav3 T inh: -1.3

Results for Cc1ccc(S(=O)(=O)NC2CCCc3ccccc32)cc1C (configuration not stated) ?
PostGolgi ctrl: 9; Pyk2 oligo antag: -0.92; PostGolgi yeast: 4; Ecoli WT expand: -10; Cav3 T inh: -4.2*

How did COc1ccc(Cn2c(C)nc3c(c2=O)c2nc4ccccc4nc2n3Cc2ccco2)cc1 do in these assays?
Ecoli tolC: -10

What do the screens show for `CC(Sc1ccc(Cl)cc1)C(=O)Nc1ccc(S(=O)(=O)N2CCOCC2)cc1` (configuration not stated)?
PostGolgi ctrl: 9; Pyk2 oligo antag: -1.2; PostGolgi yeast: -3; Ecoli WT expand: -12; Cav3 T inh: -5.1*

Results for CC(C)OCCCNc1ncnc2c1[nH]c1ccccc12 ?
PostGolgi ctrl: 7; Pyk2 oligo antag: -0.23; PostGolgi yeast: 17; Ecoli WT expand: 16; Ecoli tolC: 100*; Cav3 T inh: -1.4

How did O=C(Nc1ncccc1O)c1cccc(S(=O)(=O)N2CCc3ccccc32)c1 do in these assays?
PostGolgi ctrl: 34*; Pyk2 oligo antag: 1.1; PostGolgi yeast: -5; Ecoli WT expand: -4; Ecoli tolC: 16; Cav3 T inh: -1.6

How did COc1ccc(C(=O)n2c(SC)nc3cc4c(cc32)OCCO4)cc1 do in these assays?
PostGolgi ctrl: 4; Pyk2 oligo antag: 2; PostGolgi yeast: 7; Ecoli WT expand: -5; Cav3 T inh: -3

How did Cc1ccc(-n2ncc3c(N4CCCC4)ncnc32)c(C)c1 do in these assays?
PostGolgi ctrl: 33*; Pyk2 oligo antag: 0.3; PostGolgi yeast: 0; Ecoli WT expand: 3; Ecoli tolC: -3; Cav3 T inh: 3.1

Results for O=C(NCC1CCCC(CNC(=O)N2CCc3ccccc32)C1)N1CCc2ccccc21 (configuration not stated) ?
PostGolgi ctrl: 27; Pyk2 oligo antag: -0.6; PostGolgi yeast: 9; Ecoli WT expand: -17; Cav3 T inh: -5*

What do the screens show for `Fc1ccccc1N1CCN(C(c2ccccn2)c2nnnn2C2CCCCC2)CC1` (configuration not stated)?
PostGolgi ctrl: 40*; Pyk2 oligo antag: -1.6; PostGolgi yeast: 5; Ecoli WT expand: 1; Ecoli tolC: 26; Cav3 T inh: -2

How did CC(=O)Nc1ccc(NC(=O)CN2CCN(c3cccc(C(F)(F)F)c3)CC2)cc1 do in these assays?
PostGolgi ctrl: 6; Pyk2 oligo antag: -0.66; PostGolgi yeast: -7; Ecoli WT expand: -2; Cav3 T inh: 0.92
